According to ChEMBL document CHEMBL3351553 (J Med Chem, 2014):
Converted amounts (≈) assume the structure as drawn.

How the values were obtained:
Staphylococcus aureus = assay: Antimicrobial activity against Staphylococcus aureus UAMS1 incubated for 16 hrs by CLSI based method; format: functional; conditions: UAMS1, 16 h
DNA gyrase = DNA gyrase (Staphylococcus aureus, UniProt P0A0K8+P20831); assay: Inhibition of Staphylococcus aureus DNA gyrase assessed as reduction in enzyme-catalyzed supercoiling of relaxed circular pBR322 DNA by agarose gel electrophoresis; format: protein-complex assay
Method in brief: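 Recombinant S. aureus gyrase kit, 0.5 U enzyme, relaxed pBR322 (250 ng/μL) in 40 mM HEPES·KOH pH 7.6, 10 mM Mg acetate, 10 mM DTT, 2 mM ATP, 500 mM K glutamate, 0.5 mg/mL albumin; 37 °C, 30 min.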

[1] = Inhibition of Staphylococcus aureus topoisomerase 4 assessed as reduction in decatenation of kDNA at 100 to 500 uM by gel electrophoresis method
Method in brief: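 Compounds were in DMSO, with water or DMSO as vehicle controls. Reactions were stopped with STEB plus chloroform:isoamyl alcohol and run on 1% agarose TAE gels stained with ethidium bromide. IC50 was taken from densitometry against reactions with and without enzyme.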

Chain of DNA gyrase (P0A0K8 whole entry): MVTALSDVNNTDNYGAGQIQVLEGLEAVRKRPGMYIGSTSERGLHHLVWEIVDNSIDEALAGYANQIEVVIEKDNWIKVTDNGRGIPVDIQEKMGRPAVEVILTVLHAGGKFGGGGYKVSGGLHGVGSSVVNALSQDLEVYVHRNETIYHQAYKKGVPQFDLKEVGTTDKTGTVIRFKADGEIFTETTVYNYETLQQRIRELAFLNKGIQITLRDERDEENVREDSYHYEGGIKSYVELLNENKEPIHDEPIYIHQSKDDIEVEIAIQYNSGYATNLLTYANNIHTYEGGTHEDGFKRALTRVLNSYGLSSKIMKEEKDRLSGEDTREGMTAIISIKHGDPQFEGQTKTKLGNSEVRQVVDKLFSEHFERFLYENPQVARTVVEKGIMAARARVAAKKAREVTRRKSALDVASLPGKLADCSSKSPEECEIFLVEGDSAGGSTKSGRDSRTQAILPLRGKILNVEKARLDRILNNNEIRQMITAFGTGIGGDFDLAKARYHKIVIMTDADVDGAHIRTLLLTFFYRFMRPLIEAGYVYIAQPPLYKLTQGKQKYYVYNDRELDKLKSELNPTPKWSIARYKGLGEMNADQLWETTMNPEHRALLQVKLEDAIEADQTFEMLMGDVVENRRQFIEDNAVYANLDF
Chain of DNA gyrase (P20831 whole entry): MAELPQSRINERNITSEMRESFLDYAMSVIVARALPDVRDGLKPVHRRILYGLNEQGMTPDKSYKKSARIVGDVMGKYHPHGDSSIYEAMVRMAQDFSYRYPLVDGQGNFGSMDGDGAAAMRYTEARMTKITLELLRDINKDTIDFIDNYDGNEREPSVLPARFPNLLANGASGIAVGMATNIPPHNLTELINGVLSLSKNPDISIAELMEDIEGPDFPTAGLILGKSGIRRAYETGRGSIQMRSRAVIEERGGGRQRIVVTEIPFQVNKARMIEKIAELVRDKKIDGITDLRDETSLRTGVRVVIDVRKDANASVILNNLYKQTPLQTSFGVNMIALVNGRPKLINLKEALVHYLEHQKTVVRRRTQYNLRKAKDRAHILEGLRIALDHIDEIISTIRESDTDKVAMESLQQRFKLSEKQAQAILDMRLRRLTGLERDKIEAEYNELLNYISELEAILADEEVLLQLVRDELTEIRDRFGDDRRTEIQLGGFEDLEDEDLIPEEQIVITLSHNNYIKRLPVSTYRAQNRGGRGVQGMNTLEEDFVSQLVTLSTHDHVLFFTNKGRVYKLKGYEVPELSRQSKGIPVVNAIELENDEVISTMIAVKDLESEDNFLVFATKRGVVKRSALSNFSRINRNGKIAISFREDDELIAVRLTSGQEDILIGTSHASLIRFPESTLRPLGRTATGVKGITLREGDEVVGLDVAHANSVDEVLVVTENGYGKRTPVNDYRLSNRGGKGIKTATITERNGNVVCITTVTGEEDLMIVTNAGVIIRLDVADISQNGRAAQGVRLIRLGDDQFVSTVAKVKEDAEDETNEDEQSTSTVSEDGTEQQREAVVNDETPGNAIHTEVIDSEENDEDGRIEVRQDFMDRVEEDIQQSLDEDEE

Row | SMILES | MIC (Staphylococcus aureus) [µg/mL] | IC50 (DNA gyrase) [µM] | IC50 [1] [µM]
1 | Cc1ccccc1CN1CCC(C(O)(c2ccccc2)c2ccccc2)CC1 | 128 (≈ 345 µM) |  | 
2 | COC(=O)c1ccc(CN2CCC(C(O)(c3ccccc3)c3ccccc3)CC2)cc1 | > 256 |  | 
3 | CC(C)(C)c1ccc(C(=O)N2CCC(C(O)(c3ccccc3)c3ccccc3)CC2)cc1 | > 256 | 93 | > 333
4 | N#Cc1cccc(CN2CCC(C(O)(c3ccccc3)c3ccccc3)CC2)c1 | > 256 |  | 
5 | OC(CCCN1CCC(C(O)(c2ccccc2)c2ccccc2)CC1)c1ccc(-c2ccccc2)cc1 (stereo not drawn) | 8 (≈ 16.3 µM) | 13 | 100
6 | COC(=O)c1ccccc1CN1CCC(C(O)(c2ccccc2)c2ccccc2)CC1 | > 256 |  | 
7 | OC(CCCN1CCC(C(O)(c2ccccc2)c2ccccc2)CC1)c1ccc(Cl)cc1 (stereo not drawn) | 64 (≈ 142 µM) | 133 | > 333
8 | N#Cc1ccccc1CN1CCC(C(O)(c2ccccc2)c2ccccc2)CC1 | > 256 |  | 
9 | CC(C)(C)c1ccc(CCN2CCC(C(O)(c3ccccc3)c3ccccc3)CC2)cc1 | 8 (≈ 18.7 µM) | 93 | 147
10 | Nc1ccc(CCN2CCC(C(O)(c3ccccc3)c3ccccc3)CC2)cc1 | > 256 | 93 | > 333
11 | CC(C)(C)c1ccc([C@H](O)CCCN2CCC(C(O)(c3ccccc3)c3ccccc3)CC2)cc1 [R-TERFENADINE] |  |  | 110
12 | COc1ccccc1CN1CCC(C(O)(c2ccccc2)c2ccccc2)CC1 | 128 (≈ 330 µM) |  | 
13 | CC(C)(C)c1ccc(C(O)CN2CCC(C(O)(c3ccccc3)c3ccccc3)CC2)cc1 (stereo not drawn) | 16 (≈ 36.1 µM) |  | 100
14 | OC(CCCN1CCC(C(O)(c2ccccc2)c2ccccc2)CC1)c1ccc(F)cc1 (stereo not drawn) | 128 (≈ 295 µM) | > 500 | > 333
15 | Oc1ccccc1CN1CCC(C(O)(c2ccccc2)c2ccccc2)CC1 | 64 (≈ 171 µM) |  | 
16 | OC(c1ccccc1)(c1ccccc1)C1CCN(Cc2ccc(-c3ccsc3)cc2)CC1 | 16 (≈ 36.4 µM) |  | 
17 | CC(C)c1ccc(C(O)CCCN2CCC(C(O)(c3ccccc3)c3ccccc3)CC2)cc1 (stereo not drawn) | 32 (≈ 69.9 µM) |  | 273
18 | COc1ccc(CN2CCC(C(O)(c3ccccc3)c3ccccc3)CC2)cc1 | 128 (≈ 330 µM) |  | 
19 | CC(C)(C)c1ccc(C(O)CCCN2CCN(C(c3ccccc3)c3ccccc3)CC2)cc1 (stereo not drawn) [TRENIZINE] | > 256 |  | 
20 | O=C(O)c1ccc(C(O)CCCN2CCC(C(O)(c3ccccc3)c3ccccc3)CC2)cc1 (stereo not drawn) | > 256 | > 500 | > 333
21 | CC(C)(C)c1ccc(C(=O)CCCN2CCC(C(O)(c3ccccc3)c3ccccc3)CC2)cc1 [TERFENADONE] | 8 (≈ 17 µM) |  | 110
22 | CC(C)(C)c1ccc(C(O)CCCN2CCC(Cc3ccccc3)CC2)cc1 (stereo not drawn) | > 256 | > 333 | 
23 | OC(c1ccccc1)(c1ccccc1)C1CCN(CCc2ccc(F)cc2)CC1 | 128 (≈ 329 µM) | > 333 | 
24 | OC(c1ccccc1)(c1ccccc1)C1CCN(Cc2ccccc2C(F)(F)F)CC1 | > 256 |  | 
25 | N#Cc1ccc(CN2CCC(C(O)(c3ccccc3)c3ccccc3)CC2)cc1 | > 256 |  | 
26 | Cc1ccc(CN2CCC(C(O)(c3ccccc3)c3ccccc3)CC2)cc1 | 128 (≈ 345 µM) |  | 
27 | CC(C)(C)c1ccc(C(O)CCCN2CCC(C(c3ccccc3)c3ccccc3)CC2)cc1 (stereo not drawn) | 8 (≈ 17.6 µM) |  | 

Row | SMILES | MIC (Staphylococcus aureus) [µg/mL] | IC50 (DNA gyrase) [µM] | IC50 [1] [µM]
28 | CC(C)(C)c1ccccc1CCN1CCC(C(O)(c2ccccc2)c2ccccc2)CC1 | 16 (≈ 37.4 µM) |  | 
29 | CC(C)(C)c1ccc([C@@H](O)CCCN2CCC(C(O)(c3ccccc3)c3ccccc3)CC2)cc1 |  |  | 100
30 | OC(c1ccccc1)(c1ccccc1)C1CCN(Cc2ccc(-c3ccoc3)cc2)CC1 | 32 (≈ 75.6 µM) |  | 
31 | COc1ccc(C(O)CCCN2CCC(C(O)(c3ccccc3)c3ccccc3)CC2)cc1 (stereo not drawn) | > 256 | > 500 | > 333
32 | O=[N+]([O-])c1ccc(CCN2CCC(C(O)(c3ccccc3)c3ccccc3)CC2)cc1 | 64 (≈ 154 µM) | 263 | > 333
33 | Oc1ccc(CN2CCC(C(O)(c3ccccc3)c3ccccc3)CC2)cc1 | 128 (≈ 343 µM) |  | 
34 | OC(c1ccccc1)(c1ccccc1)C1CCN(Cc2ccc(-c3ccco3)cc2)CC1 | 32 (≈ 75.6 µM) |  | 
35 | CC1(c2ccc(CCN3CCC(C(O)(c4ccccc4)c4ccccc4)CC3)cc2)COC1 | > 256 | > 333 | 
36 | OC(c1ccccc1)(c1ccccc1)C1CCN(Cc2ccccc2F)CC1 | > 256 |  | 
37 | OC(CCCN1CCC(C(O)(c2ccccc2)c2ccccc2)CC1)c1ccc(Br)cc1 (stereo not drawn) | 32 (≈ 64.7 µM) | > 500 | > 333
38 | CC(C)(C)c1ccc(C(N)CCCN2CCC(C(O)(c3ccccc3)c3ccccc3)CC2)cc1 (stereo not drawn) | 16 (≈ 34 µM) |  | > 333
39 | Cc1cccc(CN2CCC(C(O)(c3ccccc3)c3ccccc3)CC2)c1 | 128 (≈ 345 µM) |  | 
40 | OC(c1ccccc1)(c1ccccc1)C1CCN(Cc2ccc(F)cc2)CC1 | > 256 |  | 
41 | COC(=O)c1cccc(CN2CCC(C(O)(c3ccccc3)c3ccccc3)CC2)c1 | > 256 |  | 
42 | CC(C)(C)c1ccc(C(=O)CN2CCC(C(O)(c3ccccc3)c3ccccc3)CC2)cc1 | > 256 |  | 247
43 | OC(c1ccccc1)(c1ccccc1)C1CCN(Cc2cccc(F)c2)CC1 | 128 (≈ 341 µM) |  | 
44 | CC(C)(C)c1ccc(CCCN2CCC(C(O)(c3ccccc3)c3ccccc3)CC2)cc1 | 8 (≈ 18.1 µM) | 93 | 100
45 | CC(C)(C)c1ccc(C(O)CCCCN2CCC(C(O)(c3ccccc3)c3ccccc3)CC2)cc1 (stereo not drawn) | 16 (≈ 32.9 µM) | 100 | 133
46 | O=C(O)c1ccc(CN2CCC(C(O)(c3ccccc3)c3ccccc3)CC2)cc1 | > 256 |  | 
47 | OC(c1ccccc1)(c1ccccc1)C1CCN(CCc2ccc(Br)cc2)CC1 | 16 (≈ 35.5 µM) | 247 | 260
48 | OC(c1ccccc1)(c1ccccc1)C1CCN(CCc2ccc(-c3cccnc3)cc2)CC1 | 32 (≈ 71.3 µM) | 250 | 280
49 | CC(C)c1ccc(CN2CCC(C(O)(c3ccccc3)c3ccccc3)CC2)cc1 | 32 (≈ 80.1 µM) |  | 
50 | CC(C)(C)c1ccc(C(O)CCN2CCC(C(O)(c3ccccc3)c3ccccc3)CC2)cc1 (stereo not drawn) | 8 (≈ 17.5 µM) | 133 | 333
51 | OC(c1ccccc1)(c1ccccc1)C1CCN(Cc2ccccc2-c2ccccc2)CC1 | > 256 |  | 
52 | O=C(O)c1cccc(CN2CCC(C(O)(c3ccccc3)c3ccccc3)CC2)c1 | > 256 |  | 
53 | OC(c1ccccc1)(c1ccccc1)C1CCN(Cc2ccc(-n3cccc3)cc2)CC1 | 32 (≈ 75.7 µM) |  | 
54 | OC(c1ccccc1)(c1ccccc1)C1CCN(Cc2cccc(-c3ccccc3)c2)CC1 | 64 (≈ 148 µM) |  | 

Row | SMILES | MIC (Staphylococcus aureus) [µg/mL] | IC50 (DNA gyrase) [µM] | IC50 [1] [µM]
55 | CC(C)(C)c1ccc(CN2CCC(C(O)(c3ccccc3)c3ccccc3)CC2)cc1 |  | 90 | 213
56 | CC(C)(C)c1cccc(CCN2CCC(C(O)(c3ccccc3)c3ccccc3)CC2)c1 | 16 (≈ 37.4 µM) | 93 | > 333
57 | CC(C)(C)c1ccccc1CN1CCC(C(O)(c2ccccc2)c2ccccc2)CC1 | > 256 |  | 
58 | CC(C)(C)c1ccc(CCN2CCC(C(O)(c3ccccc3)c3ccccc3)CC2)cn1 | 64 (≈ 149 µM) | > 333 | 
59 | OC(c1ccccc1)(c1ccccc1)C1CCN(Cc2cccc(C(F)(F)F)c2)CC1 | > 256 |  | 
60 | CC(C)(C)c1ccc(C(O)CCCN2CCC(=C(c3ccccc3)c3ccccc3)CC2)cc1 (stereo not drawn) | > 256 |  | 
61 | CC(C)(C)c1ccc(C(=O)CCN2CCC(C(O)(c3ccccc3)c3ccccc3)CC2)cc1 | 32 (≈ 70.2 µM) | 90 | 133
62 | Oc1cccc(CN2CCC(C(O)(c3ccccc3)c3ccccc3)CC2)c1 | > 256 |  | 
63 | Cc1ccc(C(O)CCCN2CCC(C(O)(c3ccccc3)c3ccccc3)CC2)cc1 (stereo not drawn) | 128 (≈ 298 µM) | > 500 | > 333
64 | CC(C)(C(=O)O)c1ccc(C(O)CCCN2CCC(C(O)(c3ccccc3)c3ccccc3)CC2)cc1 (stereo not drawn) [FEXOFENADINE] | > 256 | > 500 | > 333
65 | CC(C)(C)c1ccc(OCCCN2CCC(C(O)(c3ccccc3)c3ccccc3)CC2)cc1 |  | 100 | > 333
66 | OC(CCCN1CCC(C(O)(c2ccccc2)c2ccccc2)CC1)c1ccccc1 (stereo not drawn) | > 256 | > 500 | > 333
67 | O=C(O)c1ccccc1CN1CCC(C(O)(c2ccccc2)c2ccccc2)CC1 | > 256 |  | 
68 | OC(c1ccccc1)(c1ccccc1)C1CCN(Cc2ccc(C(F)(F)F)cc2)CC1 | > 256 |  | 
69 | CC(C)(C)c1ccc(C(O)CCCN2CCC(C(O)c3ccccc3)CC2)cc1 (stereo not drawn) | > 256 | > 333 | 
70 | OC(c1ccccc1)(c1ccccc1)C1CCN(Cc2ccc(-c3cccs3)cc2)CC1 | 32 (≈ 72.8 µM) |  | 
71 | OC(c1ccccc1)(c1ccccc1)C1CCN(CCc2ccc(-c3ccccc3)cc2)CC1 | 8 (≈ 17.9 µM) | 80 | 133
72 | OC(c1ccccc1)(c1ccccc1)C1CCN(CCc2ccc(-c3ccncc3)cc2)CC1 | 32 (≈ 71.3 µM) | 93 | 227
73 | COC(=O)C(C)(C)c1ccc(C(O)CCCN2CCC(C(O)(c3ccccc3)c3ccccc3)CC2)cc1 (stereo not drawn) | > 256 | > 500 | > 333
74 | COc1cccc(CN2CCC(C(O)(c3ccccc3)c3ccccc3)CC2)c1 | 128 (≈ 330 µM) |  | 
75 | OC(c1ccccc1)(c1ccccc1)C1CCN(CCc2ccc(C(F)(F)F)cc2)CC1 | 16 (≈ 36.4 µM) | 17 | > 333
76 | OC(c1ccccc1)(c1ccccc1)C1CCN(CCc2ccc(Cl)cc2)CC1 | 32 (≈ 78.8 µM) | 260 | 267
77 | CN(C)c1ccc(CCN2CCC(C(O)(c3ccccc3)c3ccccc3)CC2)cc1 | > 256 | > 333 | 
78 | COc1ccc(CCN2CCC(C(O)(c3ccccc3)c3ccccc3)CC2)cc1 | > 256 | > 333 | 
79 | CC(C)(C)c1cccc(CN2CCC(C(O)(c3ccccc3)c3ccccc3)CC2)c1 | 32 (≈ 77.4 µM) |  | 
